In brackets after ≈: the same amount, converted by molar mass.
Tests used:
Type in all cases: functional
Mythimna separata [1] = test: Larvicidal activity against fourth-instar larval stage of Mythimna separata (Oriental armyworm) in compound-pretreated corn leaves assessed as mortality at 200 mg/kg at 25 +/-1 degC measured after 4 days
Method in brief: (§1)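 Insects were reared in the laboratory and tested at 25 ± 1 °C, with repeats as statistics required. Larvae were scored dead or alive. Mortality was corrected by Abbott's formula and expressed on a 0–100 scale, where 0 is no activity and 100 is total kill.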

Mythimna separata [2] = test: Larvicidal activity against fourth-instar larval stage of Mythimna separata (Oriental armyworm) in compound-pretreated corn leaves assessed as mortality at 10 mg/kg at 25 +/-1 degC measured after 4 days; method in brief: as §1
Mythimna separata [3] = test: Larvicidal activity against fourth-instar larval stage of Mythimna separata (Oriental armyworm) in compound-pretreated corn leaves assessed as mortality at 100 mg/kg at 25 +/-1 degC measured after 4 days; method in brief: as §1
Mythimna separata [4] = test: Larvicidal activity against fourth-instar larval stage of Mythimna separata (Oriental armyworm) in compound-pretreated corn leaves assessed as mortality at 50 mg/kg at 25 +/-1 degC measured after 4 days; method in brief: as §1
Mythimna separata [5] = test: Larvicidal activity against fourth-instar larval stage of Mythimna separata (Oriental armyworm) in compound-pretreated corn leaves assessed as mortality at 2.5 mg/kg at 25 +/-1 degC measured after 4 days; method in brief: as §1
Mythimna separata [6] = test: Larvicidal activity against fourth-instar larval stage of Mythimna separata (Oriental armyworm) in compound-pretreated corn leaves assessed as mortality at 5 mg/kg at 25 +/-1 degC measured after 4 days; method in brief: as §1
Mythimna separata [7] = test: Larvicidal activity against fourth-instar larval stage of Mythimna separata (Oriental armyworm) in compound-pretreated corn leaves assessed as mortality at 25 mg/kg at 25 +/-1 degC measured after 4 days; method in brief: as §1
Mythimna separata [8] = test: Larvicidal activity against fourth-instar larval stage of Mythimna separata (Oriental armyworm) in compound-pretreated corn leaves assessed as mortality at 40 mg/kg at 25 +/-1 degC measured after 4 days; method in brief: as §1
Mythimna separata [9] = test: Larvicidal activity against fourth-instar larval stage of Mythimna separata (Oriental armyworm) in compound-pretreated corn leaves assessed as mortality at 20 mg/kg at 25 +/-1 degC measured after 4 days; method in brief: as §1
Mythimna separata [10] = test: Larvicidal activity against fourth-instar larval stage of Mythimna separata (Oriental armyworm) in compound-pretreated corn leaves assessed as mortality at 30 mg/kg at 25 +/-1 degC measured after 4 days; method in brief: as §1
Plutella xylostella [11] = test: Larvicidal activity against second-instar larval stage of Plutella xylostella (diamondback moth) in cabbage leaves assessed as mortality at 25 +/-1 degC treated for 15 secs before larval infestation measured after 6 days by leaf-dip method; conditions: 144 h
Method in brief: (§2)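 Leaf-dip assay on laboratory-reared diamondback moth larvae at 25 ± 1 °C. Fresh cabbage leaf disks 1.8 cm across were dipped in test solution for 15 s. Larvae were scored dead or alive, and mortality was corrected by Abbott's formula. Mortality-regression data were put through Finney probit analysis to give LC50 for the test compounds and the parent reference.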

Plutella xylostella [12] = test: Toxic ratio of RH-5992 LC50 to compound LC50 for second-instar larval stage of Plutella xylostella (diamondback moth) measured after 6 days by leaf-dip method; method in brief: as §2

SMILES | mortality at 200 mg/kg (Mythimna separata [1]) | mortality at 10 mg/kg (Mythimna separata [2]) | mortality at 100 mg/kg (Mythimna separata [3]) | mortality at 50 mg/kg (Mythimna separata [4]) | mortality at 2.5 mg/kg (Mythimna separata [5]) | mortality at 5 mg/kg (Mythimna separata [6]) | mortality at 25 mg/kg (Mythimna separata [7]) | mortality at 40 mg/kg (Mythimna separata [8]) | mortality at 20 mg/kg (Mythimna separata [9]) | mortality at 30 mg/kg (Mythimna separata [10]) | LC50 (Plutella xylostella [11]) | RatioLC50 (Plutella xylostella [12])
Cc1cc(C)cc(C(=O)N(NC(=O)c2ccccc2)C(C)(C)C)c1 | 100% | 10% | 100% | 80% | – | – | – | – | – | – | – | –
CCCCSSN(C(=O)c1ccc2c(c1C)OC(C)C2)N(C(=O)c1cc(C)cc(C)c1)C(C)(C)C (stereo not drawn) | – | 100% | – | – | 80% | 100% | 100% | – | – | – | – | –
CCc1ccc(CN(SNc2ccc(C)cc2)N(C(=O)c2cc(C)cc(C)c2)C(C)(C)C)cc1 | – | – | – | – | 100% | – | – | – | – | – | – | –
Cc1cc(C)cc(C(=O)N(NC(=O)c2ccc3c(c2C)OC(C)C3)C(C)(C)C)c1 (stereo not drawn) [FUXIAN] | – | – | – | – | 90% | 100% | – | – | – | – | – | –
CCCSSN(C(=O)c1ccc2c(c1C)OC(C)C2)N(C(=O)c1cc(C)cc(C)c1)C(C)(C)C (stereo not drawn) | – | 100% | – | – | 100% | 100% | 100% | – | – | – | – | –
CC(C)(C)N(C(=O)c1ccccc1)N(SSN(C(=O)c1ccccc1)N(C(=O)c1ccccc1)C(C)(C)C)C(=O)c1ccccc1 | 95% | 5% | 85% | 60% | – | – | – | – | – | – | – | –
Cc1cccc(C(=O)N(NC(=O)c2ccc(Cl)cc2)C(C)(C)C)c1 | 100% | 0% | 100% | 90% | – | – | – | – | – | – | – | –
CCOC(=O)CCN(Cc1ccccc1)SN(Cc1ccc(CC)cc1)N(C(=O)c1cc(C)cc(C)c1)C(C)(C)C | – | – | – | – | 100% | – | – | – | – | – | – | –
CCCSSN(C(=O)c1ccc(Cl)cc1)N(C(=O)c1ccccc1)C(C)(C)C | – | 80% | – | – | 0% | 20% | 100% | – | – | – | – | –
CCc1ccc(CN(SNc2ccc(Cl)cc2)N(C(=O)c2cc(C)cc(C)c2)C(C)(C)C)cc1 | – | 90% | – | – | 0% | 80% | 100% | – | – | – | – | –
Cc1cc(C)cc(C(=O)N(N(SSN(C(=O)c2ccc(Cl)cc2)N(C(=O)c2cc(C)cc(C)c2)C(C)(C)C)C(=O)c2ccc(Cl)cc2)C(C)(C)C)c1 | 100% | 0% | 90% | 60% | – | – | – | – | – | – | – | –
CCCCSSN(C(=O)c1ccc(Cl)cc1)N(C(=O)c1ccccc1)C(C)(C)C | – | 90% | – | – | 0% | 30% | 100% | – | – | – | – | –
CCCSSN(C(=O)c1cccc(OC)c1C)N(C(=O)c1cc(C)cc(C)c1)C(C)(C)C | – | 100% | – | – | 100% | 100% | 100% | – | – | – | – | –
Cc1cccc(C(=O)N(NC(=O)c2ccccc2)C(C)(C)C)c1 | 100% | 0% | 50% | 30% | – | – | – | – | – | – | – | –
CC(C)(C)N(NC(=O)c1ccccc1)C(=O)c1ccccc1 [RH-5849] | – | 0% | – | 95% | – | – | 70% | – | – | – | – | –
Cc1cc(C)cc(C(=O)N(NC(=O)c2ccc(Cl)cc2)C(C)(C)C)c1 | 100% | 30% | 100% | 100% | – | – | – | 100% | 50% | – | – | –
CCCCSSN(C(=O)c1ccccc1)N(C(=O)c1ccccc1)C(C)(C)C | – | 0% | – | 100% | – | – | 90% | – | – | – | – | –
CCCSSN(C(=O)c1ccccc1)N(C(=O)c1ccccc1)C(C)(C)C | – | 0% | – | 100% | – | – | 90% | – | – | – | – | –
CC(C)(C)N(NC(=O)c1ccc(Cl)cc1)C(=O)c1ccccc1 [HALOFENOZIDE] | 100% | 0% | 100% | 100% | 10% | 70% | – | 100% | 85% | 95% | – | –
Cc1cccc(C(=O)N(N(SSN(C(=O)c2ccc(Cl)cc2)N(C(=O)c2cccc(C)c2)C(C)(C)C)C(=O)c2ccc(Cl)cc2)C(C)(C)C)c1 | 100% | 0% | 100% | 100% | – | – | – | – | – | – | – | –
CCCCSSN(C(=O)c1cccc(OC)c1C)N(C(=O)c1cc(C)cc(C)c1)C(C)(C)C | – | 100% | – | – | 100% | 100% | 100% | – | – | – | – | –
CCCSSN(C(=O)c1ccc(CC)cc1)N(C(=O)c1cc(C)cc(C)c1)C(C)(C)C | – | 100% | – | – | 100% | 100% | – | – | – | – | – | –
CC(C)(C)N(C(=O)c1ccccc1)N(SSN(C(=O)c1ccc(Cl)cc1)N(C(=O)c1ccccc1)C(C)(C)C)C(=O)c1ccc(Cl)cc1 | – | 10% | 100% | 100% | – | – | – | 100% | 75% | 85% | – | –
CCCCSSN(C(=O)c1ccc(CC)cc1)N(C(=O)c1cc(C)cc(C)c1)C(C)(C)C | – | 100% | – | – | 90% | 100% | – | – | – | – | – | –
CCc1ccc(C(=O)N(SSN(C(=O)c2ccc(CC)cc2)N(C(=O)c2cc(C)cc(C)c2)C(C)(C)C)N(C(=O)c2cc(C)cc(C)c2)C(C)(C)C)cc1 | 100% | 10% | 100% | 100% | – | – | – | 100% | 95% | 100% | – | –
Cc1cccc(C(=O)N(N(SSN(C(=O)c2ccccc2)N(C(=O)c2cccc(C)c2)C(C)(C)C)C(=O)c2ccccc2)C(C)(C)C)c1 | 100% | 0% | 50% | 10% | – | – | – | – | – | – | – | –
Cc1cc(C)cc(C(=O)N(N(SSN(C(=O)c2ccccc2)N(C(=O)c2cc(C)cc(C)c2)C(C)(C)C)C(=O)c2ccccc2)C(C)(C)C)c1 | 100% | 0% | 70% | 10% | – | – | – | – | – | – | – | –
CCc1ccc(C(=O)NN(C(=O)c2cc(C)cc(C)c2)C(C)(C)C)cc1 [TEBUFENOZIDE] | 100% | 75% | 100% | 100% | 55% | 95% | – | 100% | 100% | 100% | 56.9 µg/mL (≈ 161 µM) | 1

— ChEMBL document CHEMBL3044702, “Synthesis and insecticidal activities of novel N-sulfenyl-N'-tert-butyl-N,N'-diacylhydrazines. 3. N-(alkyldithio), n-(aminothio), and N,N-dithio derivatives” (2008)
